Assay outcomes from PubChem.
KCNQ1 act: potentiators or activators of KCNQ1 channel, primary screen, cell-based, thallium flux, high-throughput. B-score at 10 µM. CHO-K1 KCNQ1, thallium flux FluxOR fluorescence; stronger effect = higher value. hit rate 0.35% among 310,000;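 active means fluorescence ratio B-score, a plate-corrected score, at least three library SD, with initial intensity B-score within 5 SD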
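Assay system: CHO-K1 cells stably expressing KCNQ1. Medium: assay buffer for compound exposure, DMSO matched across wells. Timing: 37 °C overnight plating, 90-min dark dye load, 20-min compound pretreatment. Signal: kinetic FluxOR fluorescence, 10 s baseline plus 110 s post-stimulus.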
Cl transport mod: KCC2 cotransporter modulators, thallium flux, primary screen, cell-based, HEK293 KCC2, FluoZin-2 fluorescence, MLSMR; hit rate 2.2% among 190,000; AID 1456, 2008; B-score of Tl+ flux slope (higher = more flux/activation; lower = inhibition) at 10 µM; KCC2 cells, thallium flux FluoZin-2 fluorescence;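 active means thallium flux slope and its plate-corrected score both differing from the plate sample mean at a set confidence after two filtering rounds, in either direction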;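 further: slope of fluorescence scaled to starting intensity during 10 to 20 s after thallium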
KCNK9 block: KCNK9 potassium channel inhibitors, primary screen, HEK293 cells, thallium flux; Potassium channel subfamily K member 9 (Homo sapiens), Q9NPC2; FluxOR thallium flux fluorescence; stronger effect = lower value; B-score at 10 µM; hit rate 1.2% among 310,000; AID 488922, 2010;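 active means ratio B-score over 3 SD below the library mean, with starting fluorescence within 5 SD of its mean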;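 further: negative B-score means less thallium flux so channel inhibition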
Target sequence (Q9NPC2 whole entry, looked up): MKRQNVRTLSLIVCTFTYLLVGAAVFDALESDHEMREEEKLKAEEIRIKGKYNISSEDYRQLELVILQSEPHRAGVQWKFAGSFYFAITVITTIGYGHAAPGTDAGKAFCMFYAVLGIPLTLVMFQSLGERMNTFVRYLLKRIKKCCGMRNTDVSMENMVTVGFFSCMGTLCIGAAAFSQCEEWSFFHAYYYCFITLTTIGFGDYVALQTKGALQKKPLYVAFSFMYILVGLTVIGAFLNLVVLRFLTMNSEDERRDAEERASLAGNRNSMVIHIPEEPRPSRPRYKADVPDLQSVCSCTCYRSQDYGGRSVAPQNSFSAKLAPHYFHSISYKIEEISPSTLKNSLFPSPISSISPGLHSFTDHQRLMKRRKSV
KCNK3 inh: human KCNK3 channel inhibitors, primary screen, CHO cells, FluxOR thallium flux, B-score; hit rate 0.84% among 340,000; FluxOR fluorescence; stronger effect = lower value; Potassium channel subfamily K member 3 (Homo sapiens), O14649; B-score at 10 µM; AID 602410, 2012;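 active means B-score under library mean minus 4 SD, starting fluorescence ratio at most library mean plus 5 SD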;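 further: more negative B-score means stronger inhibition of thallium flux through KCNK3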
KCNQ1 inh: inhibitors of human KCNQ1 channel, primary screen, cell-based, thallium flux, high-throughput | AID 2642, 2010 | CHO-K1 KCNQ1, FluxOR thallium flux fluorescence; stronger effect = higher value | B-score at 10 µM | Potassium voltage-gated channel subfamily KQT member 1 (Homo sapiens), P51787 | hit rate 1.3% among 310,000;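 active means compounds whose thallium flux B-score, printed positive for inhibition, exceeds three library SD while starting fluorescence stays within three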;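 further: channel opened by potassium depolarization with thallium stimulus after 20 min compound exposure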
hERG rescue: hERG rescue from dofetilide block, primary screen, cell-based, CHO-hERG, FluxOR thallium flux, dofetilide IC70; Voltage-gated inwardly rectifying potassium channel KCNH2 (Homo sapiens), Q12809; dofetilide IC70 present; hit rate 0.51% among 310,000; activation (rescue from dofetilide block), less the hit threshold, % at 10 µM;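 active means activation above the mean of controls blocked by dofetilide plus 5 SD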;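 further: thallium influx through hERG after potassium depolarization seen as dye fluorescence rise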
KCC2 secondary: KCC2 modulators in sodium-free buffer, confirmation, cell-based, HEK293 KCC2, thallium flux, secondary assay | normalised thallium flux (F/F0 slope) at 10 µM | FluoZin2 fluorescence; stronger effect = higher value | shares compounds with Cl transport mod | hit rate 15% among 3,700;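 active means thallium flux slope above the same plate's solvent-only control mean plus 3 SD; inconclusive means the two replicate wells disagree; inactive means no significant difference from solvent-only control wells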
KCC2 bumet counter: thallium flux persisting under bumetanide in KCC2 cells, confirmation, counter-screen for KCC2 modulator project, cell-based, HEK293 KCC2, FluoZin2, secondary assay 3 | shares compounds with Cl transport mod | HEK293-KCC2 + bumetanide/ouabain; stronger effect = higher value | normalized thallium flux at 10 µM | hit rate 49% among 3,700;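 active means thallium entry rate above the same plate's blocked-transporter control wells by more than 3 SD; inconclusive means the two repeat wells disagree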;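 further: raw slope of fluorescence over initial fluorescence between 10 and 20 s after thallium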
KCC2 secondary2: KCC2 modulators without ouabain present, confirmation, cell-based, HEK293 KCC2, thallium flux, FluoZin2, secondary assay 2; shares compounds with Cl transport mod; thallium flux FluoZin2 fluorescence; actives lie on both sides; F/F0 rise rate, 10–20 s post-thallium; normalized thallium flux at 10 µM; hit rate 23% among 3,700;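 active means thallium flux slope more than 3 SD above or below the plate's solvent-only control mean, mostly below; inconclusive means the two repeat wells disagreed; inactive means no significant shift from solvent-only controls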
HEK counter1: thallium flux modulation in parental HEK cells, confirmation, counter-screen for KCC2 modulator project, cell-based, counterscreen 1; thallium flux rate (normalised fluorescence) at 10 µM; shares compounds with Cl transport mod; AID 1716, 2009; HEK293 parental cells, thallium flux FluoZin2, ouabain; baseline-ratio fluorescence slope, 10–20 s after thallium; hit rate 46% among 3,700;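 active means thallium flux rate significantly above the same plate's solvent-only control wells, beyond their mean plus 3 SD; inconclusive means the two replicate wells gave conflicting results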
KCC2 retest ouab: KCC2 inhibitors and activators, ouabain retest, confirmation, HEK-KCC2 cells; shares compounds with Cl transport mod; HEK293-KCC2, thallium flux FluoZin2 fluorescence; bidirectional: low = inhibitor, high = activator; raw Tl+ flux slope (below DMSO = inhibition, above = activation) at 10 µM; hit rate 48% among 3,700;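 active means thallium flux slope beyond 3 SD from same-plate DMSO control mean in most replicates, usually higher, sometimes lower; inconclusive means repeat tests gave conflicting results; inactive means no significant difference from controls in most replicates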;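 further: slope of initial-normalized fluorescence between seconds 10 and 20 after thallium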
HEK293 Tl flux2: native HEK Tl+ uptake effects, second counter-screen – HEK cells, counterscreen 2, counter-screen for KCC2 modulator project, confirmation; shares compounds with Cl transport mod; HEK293 parental, thallium flux FluoZin-2 fluorescence slope; thallium flux slope at 10 µM; hit rate 33% among 3,700;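 active means thallium flux slope above the same plate's solvent-control mean plus 3 SD in both duplicate wells; inconclusive means duplicate wells that disagreed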;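 further: run without ouabain in cells lacking the KCC2 cotransporter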
Large screens that a line does not name were inactive (follow-up assays come after a bar, where shown). In the library only some 4.1% were active in any assay of this set; here they are far more common.

CC1(c2ccccc2)NC(=O)N(CC(=O)N(CC(=O)Nc2ccccc2C(F)(F)F)Cc2ccco2)C1=O (configuration not stated)	none (no result: KCNQ1 act, Cl transport mod, KCNK9 block, KCNQ1 inh, hERG rescue)
COc1ccccc1CN1CC(C(=O)NCCN2CCOC2=O)CCC1=O (configuration not stated)	none (no result: Cl transport mod)
O=C(NCCCCc1ccccc1)C1CCCC1	none (no result: Cl transport mod)
Cc1cc(C(=O)OCC(=O)Nc2cccc(S(=O)(=O)N(C)C)c2)c2ccccc2n1	Cl transport mod -2.89 | KCC2 secondary inactive | KCC2 bumet counter inactive | KCC2 secondary2 inactive | HEK counter1 0.00571 | KCC2 retest ouab inactive | HEK293 Tl flux2 inactive
CCOC(=O)c1ccccc1NC1OC(=O)c2ccccc21 (configuration not stated)	Cl transport mod -3.9 | KCC2 secondary inconclusive | KCC2 bumet counter inactive | KCC2 secondary2 inactive | HEK counter1 inconclusive | KCC2 retest ouab inactive | HEK293 Tl flux2 inconclusive
O=C(NC(=S)N(CCO)Cc1ccccc1)c1cc(Br)ccc1Cl	Cl transport mod 10.3, hERG rescue 19.0 | KCC2 secondary 0.0152 | KCC2 bumet counter 0.0393 | KCC2 secondary2 inactive | HEK counter1 inconclusive | KCC2 retest ouab 0.0328 | HEK293 Tl flux2 inactive
Oc1ccccc1/C=N/Nc1nc2ccccc2o1	Cl transport mod 7.2 | KCC2 secondary inactive | KCC2 bumet counter 0.012 | KCC2 secondary2 inactive | HEK counter1 0.012 | KCC2 retest ouab inconclusive | HEK293 Tl flux2 0.016
O=C(Sc1n[nH]c(=O)[nH]c1=O)c1ccccc1	none (no result: KCNQ1 act, Cl transport mod, KCNK9 block, KCNQ1 inh, hERG rescue)
COc1ccccc1-c1ccc(=O)n(CC(=O)NCc2ccc3c(c2)OCO3)n1	Cl transport mod -3.7 | KCC2 secondary inactive | KCC2 bumet counter 0.0092 | KCC2 secondary2 inactive | HEK counter1 inconclusive | KCC2 retest ouab 0.016 | HEK293 Tl flux2 inactive
CCN1CCN(c2nc3ccccn3c(=O)c2C=O)CC1	none (no result: Cl transport mod)
